# Experimental data from ChEMBL document CHEMBL4715736, “Identification of anticancer agents based on the thieno[2,3-b]pyridine and 1H-pyrazole molecular scaffolds” (2016).
# Tested on: CCRF-CEM
# Assay: Growth inhibition of human CCRF-CEM cells assessed as cell growth at 10 uM incubated for 48 hrs by sulforhodamine B assay relative to control
# Type: functional
# Conditions: read-out: Activity
# Method in brief: (§1)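 NCI Developmental Therapeutics Program NCI60 panel. Compounds that were active in the 10 µM one-dose screen went on to dose–response testing. Growth at each concentration is expressed relative to untreated control (100%). GI50 (concentration giving 50% of maximal inhibition of proliferation) and TGI (concentration giving total growth inhibition) were derived from the curves.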
row,Structure (SMILES),growth at 10 µM
1,Cc1ccc(S(=O)(=O)n2ccc(-c3ccc(OCCCF)cc3)n2)cc1,75.6%

# Tested on: HL-60(TB)
# Assay: Growth inhibition of human HL-60(TB) cells assessed as cell growth at 10 uM incubated for 48 hrs by sulforhodamine B assay relative to control
# Type: functional
# Conditions: read-out: Activity
# Method in brief: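 Screened by the NCI Developmental Therapeutics Program on its panel of 60 human tumour cell lines. Compounds were first tested at a single 10 µM dose, and compounds active there went to dose-response curves. Growth is expressed relative to untreated control (100%). GI50 (50% of maximal proliferation inhibition) and TGI (total growth inhibition) were derived from the dose-response data.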
row,Structure (SMILES),growth at 10 µM
1,Cc1ccc(S(=O)(=O)n2ccc(-c3ccc(OCCCF)cc3)n2)cc1,107%

# Tested on: MOLT-4
# Assay: Growth inhibition of human MOLT-4 cells assessed as cell growth at 10 uM incubated for 48 hrs by sulforhodamine B assay relative to control
# Type: functional
# Conditions: read-out: Activity
# Method in brief: (§2)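 Submitted to the NCI Developmental Therapeutics Program for the NCI60 human tumour cell line panel. First screen at a single 10 µM concentration. Read-out is growth relative to untreated control cells set at 100%.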
row,Structure (SMILES),growth at 10 µM
1,Cc1ccc(S(=O)(=O)n2ccc(-c3ccc(OCCCF)cc3)n2)cc1,73.2%

# Tested on: A549
# Assay: Growth inhibition of human A549/ATCC cells assessed as cell growth at 10 uM incubated for 48 hrs by sulforhodamine B assay relative to control
# Type: functional
# Conditions: read-out: Activity
# Method in brief: as §1
row,Structure (SMILES),growth at 10 µM
1,Cc1ccc(S(=O)(=O)n2ccc(-c3ccc(OCCCF)cc3)n2)cc1,78.8%

# Tested on: HOP-62
# Assay: Growth inhibition of human HOP-62 cells assessed as cell growth at 10 uM incubated for 48 hrs by sulforhodamine B assay relative to control
# Type: functional
# Conditions: read-out: Activity
# Method in brief: as §2
row,Structure (SMILES),growth at 10 µM
1,Cc1ccc(S(=O)(=O)n2ccc(-c3ccc(OCCCF)cc3)n2)cc1,108%

# Tested on: HOP-92
# Assay: Growth inhibition of human HOP-92 cells assessed as cell growth at 10 uM incubated for 48 hrs by sulforhodamine B assay relative to control
# Type: functional
# Conditions: read-out: Activity
# Method in brief: as §2
row,Structure (SMILES),growth at 10 µM
1,Cc1ccc(S(=O)(=O)n2ccc(-c3ccc(OCCCF)cc3)n2)cc1,71.8%

# Tested on: NCI-H226
# Assay: Growth inhibition of human NCI-H226 cells assessed as cell growth at 10 uM incubated for 48 hrs by sulforhodamine B assay relative to control
# Type: functional
# Conditions: read-out: Activity
# Method in brief: as §2
row,Structure (SMILES),growth at 10 µM
1,Cc1ccc(S(=O)(=O)n2ccc(-c3ccc(OCCCF)cc3)n2)cc1,77.6%

# Tested on: NCI-H322M
# Assay: Growth inhibition of human NCI-H322M cells assessed as cell growth at 10 uM incubated for 48 hrs by sulforhodamine B assay relative to control
# Type: functional
# Conditions: read-out: Activity
# Method in brief: as §2
row,Structure (SMILES),growth at 10 µM
1,Cc1ccc(S(=O)(=O)n2ccc(-c3ccc(OCCCF)cc3)n2)cc1,93.7%

# Tested on: NCI-H460
# Assay: Growth inhibition of human NCI-H460 cells assessed as cell growth at 10 uM incubated for 48 hrs by sulforhodamine B assay relative to control
# Type: functional
# Conditions: read-out: Activity
# Method in brief: as §2
row,Structure (SMILES),growth at 10 µM
1,Cc1ccc(S(=O)(=O)n2ccc(-c3ccc(OCCCF)cc3)n2)cc1,89.6%

# Tested on: HCT-116
# Assay: Growth inhibition of human HCT-116 cells assessed as cell growth at 10 uM incubated for 48 hrs by sulforhodamine B assay relative to control
# Type: functional
# Conditions: read-out: Activity
# Method in brief: as §2
row,Structure (SMILES),growth at 10 µM
1,Cc1ccc(S(=O)(=O)n2ccc(-c3ccc(OCCCF)cc3)n2)cc1,86.1%

# Tested on: HCT-15
# Assay: Growth inhibition of human HCT-15 cells assessed as cell growth at 10 uM incubated for 48 hrs by sulforhodamine B assay relative to control
# Type: functional
# Conditions: read-out: Activity
# Method in brief: as §2
row,Structure (SMILES),growth at 10 µM
1,Cc1ccc(S(=O)(=O)n2ccc(-c3ccc(OCCCF)cc3)n2)cc1,93.5%

# Tested on: KM12
# Assay: Growth inhibition of human KM12 cells assessed as cell growth at 10 uM incubated for 48 hrs by sulforhodamine B assay relative to control
# Type: functional
# Conditions: read-out: Activity
# Method in brief: as §2
row,Structure (SMILES),growth at 10 µM
1,Cc1ccc(S(=O)(=O)n2ccc(-c3ccc(OCCCF)cc3)n2)cc1,95%

# Tested on: SF-295
# Assay: Growth inhibition of human SF-295 cells assessed as cell growth at 10 uM incubated for 48 hrs by sulforhodamine B assay relative to control
# Type: functional
# Conditions: read-out: Activity
# Method in brief: (§3)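 Run by the NCI Developmental Therapeutics Program as part of its 60-line human tumour panel. Each compound tested at a single 10 µM dose. Growth expressed as % relative to untreated control cells (100%).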
row,Structure (SMILES),growth at 10 µM
1,Cc1ccc(S(=O)(=O)n2ccc(-c3ccc(OCCCF)cc3)n2)cc1,83.7%

# Tested on: SF-539
# Assay: Growth inhibition of human SF-539 cells assessed as cell growth at 10 uM incubated for 48 hrs by sulforhodamine B assay relative to control
# Type: functional
# Conditions: read-out: Activity
# Method in brief: as §3
row,Structure (SMILES),growth at 10 µM
1,Cc1ccc(S(=O)(=O)n2ccc(-c3ccc(OCCCF)cc3)n2)cc1,95.2%

# Tested on: SNB-75
# Assay: Growth inhibition of human SNB-75 cells assessed as cell growth at 10 uM incubated for 48 hrs by sulforhodamine B assay relative to control
# Type: functional
# Conditions: read-out: Activity
# Method in brief: as §3
row,Structure (SMILES),growth at 10 µM
1,Cc1ccc(S(=O)(=O)n2ccc(-c3ccc(OCCCF)cc3)n2)cc1,78.3%

# Tested on: U-251
# Assay: Growth inhibition of human U-251 cells assessed as cell growth at 10 uM incubated for 48 hrs by sulforhodamine B assay relative to control
# Type: functional
# Conditions: read-out: Activity
# Method in brief: as §3
row,Structure (SMILES),growth at 10 µM
1,Cc1ccc(S(=O)(=O)n2ccc(-c3ccc(OCCCF)cc3)n2)cc1,85%

# Tested on: Malme-3M
# Assay: Growth inhibition of human Malme-3M cells assessed as cell growth at 10 uM incubated for 48 hrs by sulforhodamine B assay relative to control
# Type: functional
# Conditions: read-out: Activity
# Method in brief: as §2
row,Structure (SMILES),growth at 10 µM
1,Cc1ccc(S(=O)(=O)n2ccc(-c3ccc(OCCCF)cc3)n2)cc1,101%

# Tested on: M14
# Assay: Growth inhibition of human M14 cells assessed as cell growth at 10 uM incubated for 48 hrs by sulforhodamine B assay relative to control
# Type: functional
# Conditions: read-out: Activity
# Method in brief: as §2
row,Structure (SMILES),growth at 10 µM
1,Cc1ccc(S(=O)(=O)n2ccc(-c3ccc(OCCCF)cc3)n2)cc1,94.7%

# Tested on: MDA-MB-435
# Assay: Growth inhibition of human MDA-MB-435 cells assessed as cell growth at 10 uM incubated for 48 hrs by sulforhodamine B assay relative to control
# Type: functional
# Conditions: read-out: Activity
# Method in brief: as §2
row,Structure (SMILES),growth at 10 µM
1,Cc1ccc(S(=O)(=O)n2ccc(-c3ccc(OCCCF)cc3)n2)cc1,91.3%

# Tested on: SK-MEL-28
# Assay: Growth inhibition of human SK-MEL-28 cells assessed as cell growth at 10 uM incubated for 48 hrs by sulforhodamine B assay relative to control
# Type: functional
# Conditions: read-out: Activity
# Method in brief: as §3
row,Structure (SMILES),growth at 10 µM
1,Cc1ccc(S(=O)(=O)n2ccc(-c3ccc(OCCCF)cc3)n2)cc1,85%

# Tested on: SK-MEL-5
# Assay: Growth inhibition of human SK-MEL-5 cells assessed as cell growth at 10 uM incubated for 48 hrs by sulforhodamine B assay relative to control
# Type: functional
# Conditions: read-out: Activity
# Method in brief: as §3
row,Structure (SMILES),growth at 10 µM
1,Cc1ccc(S(=O)(=O)n2ccc(-c3ccc(OCCCF)cc3)n2)cc1,73.5%

# Tested on: UACC-257
# Assay: Growth inhibition of human UACC-257 cells assessed as cell growth at 10 uM incubated for 48 hrs by sulforhodamine B assay relative to control
# Type: functional
# Conditions: read-out: Activity
# Method in brief: as §3
row,Structure (SMILES),growth at 10 µM
1,Cc1ccc(S(=O)(=O)n2ccc(-c3ccc(OCCCF)cc3)n2)cc1,80%

# Tested on: UACC-62
# Assay: Growth inhibition of human UACC-62 cells assessed as cell growth at 10 uM incubated for 48 hrs by sulforhodamine B assay relative to control
# Type: functional
# Conditions: read-out: Activity
# Method in brief: as §3
row,Structure (SMILES),growth at 10 µM
1,Cc1ccc(S(=O)(=O)n2ccc(-c3ccc(OCCCF)cc3)n2)cc1,63.9%

# Tested on: IGROV-1
# Assay: Growth inhibition of human IGROV-1 cells assessed as cell growth at 10 uM incubated for 48 hrs by sulforhodamine B assay relative to control
# Type: functional
# Conditions: read-out: Activity
# Method in brief: as §2
row,Structure (SMILES),growth at 10 µM
1,Cc1ccc(S(=O)(=O)n2ccc(-c3ccc(OCCCF)cc3)n2)cc1,92.5%

# Tested on: OVCAR-5
# Assay: Growth inhibition of human OVCAR-5 cells assessed as cell growth at 10 uM incubated for 48 hrs by sulforhodamine B assay relative to control
# Type: functional
# Conditions: read-out: Activity
# Method in brief: as §3
row,Structure (SMILES),growth at 10 µM
1,Cc1ccc(S(=O)(=O)n2ccc(-c3ccc(OCCCF)cc3)n2)cc1,110%

# Tested on: NCI/ADR-RES
# Assay: Growth inhibition of human NCI/ADR-RES cells assessed as cell growth at 10 uM incubated for 48 hrs by sulforhodamine B assay relative to control
# Type: functional
# Conditions: read-out: Activity
# Method in brief: as §2
row,Structure (SMILES),growth at 10 µM
1,Cc1ccc(S(=O)(=O)n2ccc(-c3ccc(OCCCF)cc3)n2)cc1,77.1%

# Tested on: A498
# Assay: Growth inhibition of human A498 cells assessed as cell growth at 10 uM incubated for 48 hrs by sulforhodamine B assay relative to control
# Type: functional
# Conditions: read-out: Activity
# Method in brief: as §1
row,Structure (SMILES),growth at 10 µM
1,Cc1ccc(S(=O)(=O)n2ccc(-c3ccc(OCCCF)cc3)n2)cc1,77%

# Tested on: RXF 393
# Assay: Growth inhibition of human RXF 393 cells assessed as cell growth at 10 uM incubated for 48 hrs by sulforhodamine B assay relative to control
# Type: functional
# Conditions: read-out: Activity
# Method in brief: as §3
row,Structure (SMILES),growth at 10 µM
1,Cc1ccc(S(=O)(=O)n2ccc(-c3ccc(OCCCF)cc3)n2)cc1,91.8%

# Tested on: SN12C
# Assay: Growth inhibition of human SN12C cells assessed as cell growth at 10 uM incubated for 48 hrs by sulforhodamine B assay relative to control
# Type: functional
# Conditions: read-out: Activity
# Method in brief: as §3
row,Structure (SMILES),growth at 10 µM
1,Cc1ccc(S(=O)(=O)n2ccc(-c3ccc(OCCCF)cc3)n2)cc1,80.2%

# Tested on: UO-31
# Assay: Growth inhibition of human UO-31 cells assessed as cell growth at 10 uM incubated for 48 hrs by sulforhodamine B assay relative to control
# Type: functional
# Conditions: read-out: Activity
# Method in brief: as §3
row,Structure (SMILES),growth at 10 µM
1,Cc1ccc(S(=O)(=O)n2ccc(-c3ccc(OCCCF)cc3)n2)cc1,66.4%

# Tested on: PC-3
# Assay: Growth inhibition of human PC-3 cells assessed as cell growth at 10 uM incubated for 48 hrs by sulforhodamine B assay relative to control
# Type: functional
# Conditions: read-out: Activity
# Method in brief: as §3
row,Structure (SMILES),growth at 10 µM
1,Cc1ccc(S(=O)(=O)n2ccc(-c3ccc(OCCCF)cc3)n2)cc1,73.5%

# Tested on: Hs-578T
# Assay: Growth inhibition of human Hs-578T cells assessed as cell growth at 10 uM incubated for 48 hrs by sulforhodamine B assay relative to control
# Type: functional
# Conditions: read-out: Activity
# Method in brief: as §2
row,Structure (SMILES),growth at 10 µM
1,Cc1ccc(S(=O)(=O)n2ccc(-c3ccc(OCCCF)cc3)n2)cc1,109%

# Tested on: MDA-MB-468
# Assay: Growth inhibition of human MDA-MB-468 cells assessed as cell growth at 10 uM incubated for 48 hrs by sulforhodamine B assay relative to control
# Type: functional
# Conditions: read-out: Activity
# Method in brief: as §2
row,Structure (SMILES),growth at 10 µM
1,Cc1ccc(S(=O)(=O)n2ccc(-c3ccc(OCCCF)cc3)n2)cc1,44.4%
